From ChEMBL document CHEMBL4359879, “Synthesis and evaluation of 2-carboxy indole derivatives as potent and selective anti-leukemic agents” (Eur J Med Chem, 2019)
Activity calls are given as the source filed them. No cut-off for these calls is given here.

Columns and labels:
HL-60 [1] = assay: Effect on human HL60 cells assessed as fold change in LILRA5 gene expression at 1.085 uM incubated for 6 hrs by microarray-based method; format: functional
How it was run: (§1)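 HL60 cells were treated in triplicate with 1.085 µM or vehicle for 6 h. Total RNA was extracted with on-column DNase treatment and profiled on expression arrays.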

HL-60 [2] = assay: Effect on human HL60 cells assessed as fold change in CRADD gene expression at 1.085 uM incubated for 6 hrs by microarray-based method; format: functional; how it was run: as §1
HL-60 [3] = assay: Effect on human HL60 cells assessed as fold change in PNMT gene expression at 1.085 uM incubated for 6 hrs by microarray-based method; format: functional; how it was run: as §1
HL-60 [4] = assay: Effect on human HL60 cells assessed as fold change in SPRY1 gene expression at 1.085 uM incubated for 6 hrs by microarray-based method; format: functional; how it was run: as §1
HL-60 [5] = assay: Effect on human HL60 cells assessed as fold change in NPIPB8 gene expression at 1.085 uM incubated for 6 hrs by microarray-based method; format: functional; how it was run: as §1
HL-60 [6] = assay: Effect on human HL60 cells assessed as fold change in TAS1R1 gene expression at 1.085 uM incubated for 6 hrs by microarray-based method; format: functional; how it was run: as §1
RS4-11 [7] = assay: Induction of apoptosis in human RS4:11 cells assessed as accumulation of cells at G2 phase at 300 nM incubated for 18 hrs in presence of PARP antibody by immunofluorescent staining based flow cytometric analysis relative to control; format: functional
How it was run: (§2)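 RS4;11 cells treated with 300 nM or DMSO vehicle for 18 h, then pulsed with 10 μM BrdU for 1 h. Harvested cells immunostained for BrdU/PI (cell cycle), γH2AX (DNA damage) and PARP (apoptosis). Multicolor flow cytometry gated G1, sub-G2-like, G2/M and sub-G0/G1 populations.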

HL-60 [8] = assay: Effect on human HL60 cells assessed as fold change in PPP1R1A gene expression at 1.085 uM incubated for 6 hrs by microarray-based method; format: functional; how it was run: as §1
HL-60 [9] = assay: Induction of cell cycle arrest in human HL60 cells assessed as accumulation of cells at S phase at EC50 incubated for 18 hrs by PI staining based flow cytometric analysis (reference value: 19.0%); format: functional
HL-60 [10] = assay: Effect on human HL60 cells assessed as fold change in MOB2 gene expression at 1.085 uM incubated for 6 hrs by microarray-based method; format: functional; how it was run: as §1
RS4-11 [11] = assay: Induction of cell cycle arrest in human RS4:11 cells assessed as decrease in accumulation at G1 phase at 300 nM incubated for 18 hrs by BrdU/propidium iodide staining based flow cytometric analysis; format: functional; how it was run: as §2
HL-60 [12] = assay: Effect on human HL60 cells assessed as fold change in flaw-mawbo gene expression at 1.085 uM incubated for 6 hrs by microarray-based method; format: functional
T-cell = assay: Cytotoxicity against phytohemagglutinin and interleukin-2-stimulated T-lymphocytes (unknown origin) up to 100 uM after 48 hrs by MTT assay; format: cell-based
How it was run: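 Post-ficoll lymphocytes from healthy donors were grown in RPMI-1640 with 10% FBS and stimulated overnight with phytohemagglutinin (25 µL/mL) plus IL-2 (50 U/mL). They were then exposed to decreasing concentrations for 48 h. Viability was measured by MTT (0.5 mg/ml final, 4 h), with SDS/HCl solubilization and absorbance at 570/620 nm, as survival relative to controls.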

RS4-11 [13] = assay: Induction of DNA damage in human RS4:11 cells assessed as accumulation of cells at G1 phase at 300 nM incubated for 18 hrs in presence of H2AX antibody by immunofluorescent staining based flow cytometric analysis relative to control; format: functional; how it was run: as §2
HL-60 [14] = assay: Effect on human HL60 cells assessed as fold change in HOXB-AS3 gene expression at 1.085 uM incubated for 6 hrs by microarray-based method; format: functional; how it was run: as §1
HL-60 [15] = assay: Effect on human HL60 cells assessed as fold change in GBP3 gene expression at 1.085 uM incubated for 6 hrs by microarray-based method; format: functional; how it was run: as §1
HL-60 [16] = assay: Antiproliferative activity against human HL60 cells assessed as reduction in cell viability after 48 hrs by MTT assay; settings: HL-60, 48 h
HL-60 [17] = assay: Effect on human HL60 cells assessed as fold change in MEIOC gene expression at 1.085 uM incubated for 6 hrs by microarray-based method; format: functional; how it was run: as §1
Tubulin (Homo sapiens) = Tubulin (Homo sapiens) (UniProt P68371+Q9H4B7+P0DPH7+P68366+Q13509+Q71U36+P04350+Q3ZCM7+P07437+P68363+Q9BQE3+Q6PEY2+Q13885+Q9BVA1+Q9BUF5); assay: Induction of microtubule network depolymerization in human HeLa cells assessed as fragmented centrosomal material at 500 nM incubated for 18 hrs by DAPI staining based fluorescence microscopic method; format: cell-based
How it was run: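 HeLa cells (100,000/mL) cultured overnight on glass-bottom dishes, then exposed to 500 nM or 1 μM, or DMSO, for 18 h. Permeabilized (0.5% Triton X-100) and fixed (3.7% formaldehyde). Stained overnight at 4 °C with anti-β-tubulin, then Alexa Fluor 647 secondary for 1 h at room temperature, and DAPI 1 μg/mL for 10 min. Examined by fluorescence microscopy.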

RS4-11 [18] = assay: Induction of apoptosis in human RS4:11 cells assessed as accumulation of cells at G1 phase at 300 nM incubated for 18 hrs in presence of PARP antibody by immunofluorescent staining based flow cytometric analysis relative to control; format: functional; how it was run: as §2
HL-60 [19] = assay: Effect on human HL60 cells assessed as fold change in USP24 gene expression at 1.085 uM incubated for 6 hrs by microarray-based method; format: functional
HL-60 [20] = assay: Induction of differentiation in human HL60 cells assessed as increase in CD11b positive cells at EC50 to EC90 incubated for 24 hrs by 7-AAD staining-based flow cytometric analysis; format: functional, cell-based
How it was run: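 Vitamin D3 at 100 nM and ATRA at 2 μM served as positive controls. Stained with APC anti-CD11b and PE anti-CD14 for 30 min at 4 °C, then 7-AAD.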

HL-60 [21] = assay: Induction of cell cycle arrest in human HL60 cells assessed as accumulation of cells at G2/M phase at EC50 incubated for 12 hrs by PI staining based flow cytometric analysis (reference value: 23.0%); format: functional
HL-60 [22] = assay: Effect on human HL60 cells assessed as fold change in SGOL1 gene expression at 1.085 uM incubated for 6 hrs by microarray-based method; format: functional; how it was run: as §1
RS4-11 [23] = assay: Induction of apoptosis in human RS4:11 cells assessed as accumulation of cells at sub G2 phase at 300 nM incubated for 18 hrs in presence of PARP antibody by immunofluorescent staining based flow cytometric analysis relative to control; format: functional; how it was run: as §2
HL-60 [24] = assay: Induction of cell cycle arrest in human HL60 cells assessed as accumulation of cells at G0/G1 phase at EC50 incubated for 12 hrs by PI staining based flow cytometric analysis (reference value: 56.3%); format: functional
HL-60 [25] = assay: Effect on human HL60 cells assessed as fold change in KPNA1 gene expression at 1.085 uM incubated for 6 hrs by microarray-based method; format: functional; how it was run: as §1
HL-60 [26] = assay: Effect on human HL60 cells assessed as fold change in NCBP2-AS2 gene expression at 1.085 uM incubated for 6 hrs by microarray-based method; format: functional; how it was run: as §1

`COC(=O)c1[nH]c2cc(OC)ccc2c1-c1ccc(C(F)(F)F)cc1` was tested, and the “fold change (FC)” value (HL-60 [1]) was -1.64, the “fold change (FC)” value (HL-60 [2]) was 1.61 and the “fold change (FC)” value (HL-60 [3]) was -1.53. The “fold change (FC)” value (HL-60 [4]) was -1.5, the “fold change (FC)” value (HL-60 [5]) was 1.5 and the “fold change (FC)” value (HL-60 [6]) was -1.51. For the same molecule, the Activity (RS4-11 [7]) was 1.5%, the “fold change (FC)” value (HL-60 [8]) was -1.7 and the Activity (HL-60 [9]) was 8.92%. For the same molecule, the “fold change (FC)” value (HL-60 [10]) was -1.79, the Activity (RS4-11 [11]) was “Active” and the “fold change (FC)” value (HL-60 [12]) was -1.62. For the same molecule, the Activity (T-cell) was “Non-Toxic”, the Activity (RS4-11 [13]) was 6.9% and the “fold change (FC)” value (HL-60 [14]) was -1.54. For the same molecule, the “fold change (FC)” value (HL-60 [15]) was -1.62, the EC90 (HL-60 [16]) was 1000 nM and the “fold change (FC)” value (HL-60 [17]) was -1.63. For the same molecule, the Activity (Tubulin (Homo sapiens)) was “Active”, the Activity (RS4-11 [18]) was 7% and the “fold change (FC)” value (HL-60 [19]) was 1.74. The Activity (HL-60 [20]) was “Active”, the Activity (HL-60 [21]) was 48% and the “fold change (FC)” value (HL-60 [22]) was 1.52. For the same molecule, the Activity (RS4-11 [23]) was 3.5%, the Activity (HL-60 [24]) was 20.8% and the “fold change (FC)” value (HL-60 [25]) was 1.89. For the same molecule, the “fold change (FC)” value (HL-60 [26]) was -1.58.
